Screening results (PubChem BioAssay)
In the library only some 4.4% were active in any assay of this set; here they are far more common.
GRIN3A LBD mod: NR3A (human) ligand-binding domain modulation; actives 2.5% (n = 340,000); NR3A LBD differential scanning fluorimetry, Tm shift; 0% = protein alone, 100% = glycine-bound protein; Tm shift relative to glycine control, % at 25 µM; AID 1259313;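 active means melting temperature shift of at least 10% of the positive control shift, at one fixed dose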
EBI2 block: antagonists of human EBI2 receptor. inhibition, % at 5 µM. P32249. actives 0.81% (n = 360,000). EBI2 beta-arrestin recruitment, luminescence, 7a,25-OHC stimulated; in the data active means inhibition above about 38%;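 further: enzyme fragment complementation signal reports receptor beta-arrestin coupling in cells; 0% = agonist plus DMSO wells and 100% = wells without agonist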
Target sequence (P32249 whole entry, looked up, the tested form may be a part): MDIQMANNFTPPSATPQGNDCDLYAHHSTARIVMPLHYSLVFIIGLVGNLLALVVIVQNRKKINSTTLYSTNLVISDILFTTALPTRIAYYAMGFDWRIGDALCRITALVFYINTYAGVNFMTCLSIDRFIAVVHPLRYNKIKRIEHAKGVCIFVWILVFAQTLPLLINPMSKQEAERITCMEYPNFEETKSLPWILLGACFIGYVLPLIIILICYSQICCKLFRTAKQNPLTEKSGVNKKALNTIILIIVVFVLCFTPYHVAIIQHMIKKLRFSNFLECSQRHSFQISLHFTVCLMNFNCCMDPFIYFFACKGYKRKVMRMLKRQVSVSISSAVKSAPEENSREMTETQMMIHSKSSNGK
MPTP inh: blocks calcium-induced mitochondrial swelling. actives 1.4% (n = 360,000). AID 602449. isolated mouse mitochondria, Ca2+ swelling absorbance, 30 min. inhibition, % at 10 µM;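 active means inhibition of 50% or more, scaled per plate between neutral and stimulator controls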;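 further: 0% = DMSO wells given calcium and 100% = 1 mM EGTA wells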
SENP1 inh: SENP1 (human) catalytic domain inhibition | Q9P0U3 | recombinant SENP1 catalytic domain, CyPet-SUMO1-YPet FRET cleavage | inhibition, % at 10 µM | actives 0.21% (n = 360,000) | AID 624204;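 active means inhibition at least 30% at 10 µM, raw YFP signal under a set limit, fluorescence ratio 0.5 to 1.5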;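 further: 0% = enzyme with DMSO and 100% = no enzyme wells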
Target sequence (Q9P0U3 419-644 limits assumed): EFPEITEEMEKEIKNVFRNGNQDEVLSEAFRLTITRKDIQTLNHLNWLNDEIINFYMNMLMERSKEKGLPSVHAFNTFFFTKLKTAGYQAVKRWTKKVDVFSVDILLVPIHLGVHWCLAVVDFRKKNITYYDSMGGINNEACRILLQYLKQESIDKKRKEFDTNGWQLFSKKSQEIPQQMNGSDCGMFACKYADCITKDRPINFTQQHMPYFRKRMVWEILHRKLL
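Compound: 10 µM single point, 0.5% DMSO; Test system: hSENP1 catalytic domain, recombinant; Timing: 50 min reaction at room temperature; Technique: FRET, CFP and YFP emission; Control set: no-enzyme wells low, DMSO-plus-enzyme wells high control.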
Rh123 counter: Rhodamine 123 counter-screen of mitochondrial pore hits; isolated mitochondria, membrane potential, Rhodamine 123 fluorescence; actives 78% (n = 5,000); inhibition, % at 10 µM; shares compounds with MPTP inh; in the data active means inhibition above about 22%;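 further: 0% = DMSO vehicle and 100% = positive control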
MPTP abs DR: MPTP inhibition, dose response swelling confirmation. shares compounds with MPTP inh. isolated mitochondria swelling, absorbance. IC50, µM. actives 58% (n = 780). AID 651561; in the data active means IC50 below about 20 µM
MPTP counter DR: MPTP inhibitor counter-screen activity, dose response; shares compounds with MPTP inh; isolated mitochondria counterscreen, fluorescence read-out; IC50, µM; actives 49% (n = 780); AID 651564; in the data active means IC50 below about 80 µM
The depositor's hits bear a star; i = inactive; / = not tested or not shown.

SMILES | GRIN3A LBD mod | EBI2 block | MPTP inh | SENP1 inh | Rh123 counter | others
CC(=O)c1cn(CCOc2ccccc2C)c2ccccc12 | 0.6 | 0.6 | 96.5* | 0.6 | 81.7*
CC(=O)c1ccc(OCc2cc(C(=O)N3CCC(c4ccncc4)CC3)no2)cc1 | -0.8 | 4.5 | 96.1* | -1.5 | 86.8*
COc1ccc2cc(CNCCOCCOCCNCc3ccc4cc(OC)ccc4c3)ccc2c1 | -1.6 | -26.2 | 97.2* | 2.5 | -9.8
CC(C)(C)OC(=O)NCCCCCc1nnc(SCC(=O)Nc2cccc(Cl)c2)o1 | -6.6 | 1.2 | 74.5* | 3.4 | 56.6*
COc1ccc(C(=O)/C=C/c2ccccc2C(F)(F)F)cc1 | -35.6 | 17.1 | 4.3 | 1.7 | /
CCCSc1nnc(NC(=O)Nc2ccc(C)cc2)s1 | -4.4 | -2.0 | 59.9* | 0.3 | 75.2*
Cc1ccc(-n2cc(C(=O)c3cc(Cl)ccc3O)cc(C#N)c2=O)cc1 | 2.1 | -5.4 | 93.2* | 18.4 | 83.7*
COC(=O)c1nc(NC(=O)c2ccc(Br)cc2)n[nH]1 | 3.4 | -11.0 | 77.1* | 0.3 | 5.7 | MPTP abs DR=>100;MPTP counter DR=>80
Cc1csc2c(N3CCN(C(=S)Nc4ccc(C(F)(F)F)cc4)CC3)ncnc12 | 8.0 | 7.1 | 96.8* | -0.6 | 91.8*
O=C(CCc1ccccc1)NC(NC(=S)Nc1ccc(Cl)cc1)C(Cl)(Cl)Cl (stereo not drawn) | 26.9* | 11.0 | 93.9* | 1.5 | 82.4*
CN(C)C(=O)CSc1ccccc1C(=O)OCC(=O)NC1CC1 | 1.2 | -2.0 | 1.6 | 1.4 | /
Cc1cc(C)c(N2CCN(S(=O)(=O)N3CCCCCC3)CC2)c(C)c1 | -1.6 | 0.5 | 78.9* | -41.1 | 13.3 | MPTP abs DR=i;MPTP counter DR=17.4*
COc1ccccc1CCNC(=O)Nc1cccc([N+](=O)[O-])c1 | -0.7 | 5.7 | 68.1* | -0.8 | 77.1*
CN1CCN(c2ccccc2NC(=O)c2ccc(OCc3ccccc3)cc2)CC1 | -2.5 | 6.8 | 78.0* | 1.0 | -10.3 | MPTP abs DR=9.43*;MPTP counter DR=>80
COc1ccc(/C=C\c2cc(OC)c(OC)cc2CC[N+](C)(C)C)cc1OC | -2.7 | -5.1 | -1.3 | 2.1 | /
O=c1cc(-c2ccc(O)c(O)c2)oc2cc(O)cc(O)c12 | 9.9 | -9.4 | 4.8 | 24.9 | /
COc1ccc(NS(=O)(=O)c2ccc3c(c2)Cc2ccccc2-3)cn1 | -3.3 | 4.9 | 83.5* | -5.9 | 87.2*
COc1cc(/C=N/NC(=O)c2ccncc2)ccc1OCC(=O)Nc1cccc([N+](=O)[O-])c1 | -1.3 | -3.8 | -2.0 | 2.1 | /
O=C(/C=C/Nc1ccccc1F)c1ccc(Br)cc1 | -3.0 | 4.3 | 4.4 | -43.0 | /
O=C(Cc1ccc(Cl)cc1Cl)Nc1cccc(S(=O)(=O)Nc2ccccc2F)c1 | 25.6* | 26.8 | 65.3* | 1.1 | 58.1*
N=C1S/C(=C\c2cn[nH]c2-c2ccc(F)cc2)C(=O)N1c1ccccc1F | 5.6 | 15.6 | -2.3 | 1.8 | /
N/C(=N/OC(=O)c1cccc([N+](=O)[O-])c1)c1cccc([N+](=O)[O-])c1 | 0.3 | 4.3 | -1.5 | 0.6 | /
COc1ccc(Cl)cc1NC(=O)COC(=O)CCc1cc(OC)c(OC)c(OC)c1 | -0.6 | 7.4 | 1.9 | 2.0 | /
CC(=O)c1cc(CN2CCN(C3CCN(C(C)C)CC3)C(CCO)C2)cs1 (stereo not drawn) | -1.8 | -5.1 | -0.5 | -0.5 | /
Cc1ccc(C(=O)NCCCNC(=O)c2ccc(Cl)cc2)cn1 | -0.8 | -12.8 | -1.1 | 1.6 | /
SMILES | GRIN3A LBD mod | EBI2 block | MPTP inh | SENP1 inh | Rh123 counter | others
N#C/C(=C/c1ccc(N2CCCCC2)o1)c1cccc(F)c1 | -4.2 | 12.5 | 0.6 | -7.4 | /
Cc1ccc(CNc2nc(C)nc3sc4c(c23)CCC4)cc1 | -1.5 | -8.4 | 61.8* | -18.4 | 81.4*
Cn1nccc1-c1ccc(C(=O)NCc2ccc(Cl)cc2)c2occc12 | / | 11.0 | 0.2 | -0.9 | /
OCCC1CN(Cc2cccc3nonc23)CCN1C1CCCCC1 (stereo not drawn) | -0.7 | -2.9 | -0.9 | 3.6 | /
CN(C)C(=O)CSc1nc2ccccc2c(=O)[nH]1 | -0.8 | 0.3 | -3.9 | 2.4 | /
COC1CCCN(C(=O)c2cccc(OC3CCN(S(=O)(=O)N(C)C)CC3)c2)C1 (stereo not drawn) | -6.4 | -8.2 | -1.2 | 0.9 | /
CC1(C(=O)NS(=O)(=O)c2ccccc2Cl)CCN1C(=O)Cc1cccs1 (stereo not drawn) | / | -12.3 | 0.7 | 3.7 | /
COc1cccc(C2C3=C(N=c4s/c(=C\c5ccc(OCC(=O)O)cc5)c(=O)n42)c2ccccc2CC3)c1 (stereo not drawn) | 2.2 | / | / | / | /
CCOC(=O)[C@@H]1[C@H]2COc3cc(OC)ccc3[C@H]2N2C(=O)N(c3ccc(C(F)(F)F)cc3)C(=O)[C@]12C | 8.3 | 21.1 | 83.7* | -1.6 | 89.7*
CCN(CC)CC(=O)Nc1ccc(-c2nc3cc(NC(=O)CN(CC)CC)ccc3o2)cc1 | 0.5 | 12.1 | -1.4 | 2.4 | /
CCN1CCCC1CNC(=O)c1cc2c(-c3ccc(Cl)cc3)nn(C)c2s1 (stereo not drawn) | -2.7 | -1.7 | 83.2* | 4.5 | -19.4 | MPTP abs DR=11.2*;MPTP counter DR=>80
Cc1ccc(S(=O)(=O)NNC(=O)C(=O)NNS(=O)(=O)c2ccc(C)cc2)cc1 | -0.8 | -0.4 | 0.6 | 2.1 | /
COC(=O)c1sc(NC(=S)NC(=O)c2cccc(Br)c2)nc1C | -3.4 | -9.9 | 89.5* | -0.6 | 49.2*
COc1ccc(NC(=O)c2cc([N+](=O)[O-])ccc2O)cc1 | 2.7 | 5.6 | 91.6* | 2.5 | 94.9*
Cc1ccccc1-c1nn(-c2ccc(F)cc2F)cc1CNCCN(C)C | -0.9 | -7.1 | 25.2 | 0.3 | /
CC(C)c1ccc(-c2csc(NC(=O)c3cccs3)c2C(=O)O)cc1 | -3.6 | 3.7 | 61.7* | -1.1 | 56.2*
N#CCC(=O)N/N=C/c1cn(Cc2ccccc2C#N)c2ccccc12 | 9.6 | -8.3 | -0.1 | 0.4 | /
CC(C)(O)c1cc2ccc(C#Cc3ccsc3)cc2c(=O)o1 | -17.6 | 2.0 | 0.3 | 1.2 | /
CN1C(=O)c2ccc(NC(=O)C3CC3)cc2C1=O | 0.1 | -5.3 | -0.4 | -0.7 | /
COc1ccc(CCNC(=O)c2cc(-c3cc(Cl)cc(Cl)c3)oc2C)cc1 | -0.1 | 25.7 | 77.2* | -0.1 | 20.9*
O=C(CSc1nc(-c2ccccc2Cl)ns1)Nc1ccc2c(c1)OCO2 | 5.8 | -1.0 | 87.0* | 0.3 | 80.0*
CCOC(=O)[C@@H]1[C@H]2COc3cc(OC)ccc3[C@@H]2N2C(=O)N(c3ccc(C(F)(F)F)cc3)C(=O)[C@@]12C | -0.3 | 13.2 | 0.7 | 2.9 | /
CC(NCCC(c1ccccc1)c1ccccc1)c1ccccc1 (stereo not drawn) | 0.6 | 2.8 | 94.3* | 0.8 | -2.2
O=C(Nc1nc(-c2ccc(S(=O)(=O)N3CCOCC3)cc2)cs1)c1ccccc1 | -2.9 | 6.0 | -1.9 | 1.4 | /
Cc1noc(C)c1C(=O)OCC(=O)NC1CCCCC1C (stereo not drawn) | -1.8 | 0.5 | 0.6 | 1.7 | /
